# A selection: hits, their analogues and other compounds. The true share with any hit is near 3.3%.
# Hep lipid drop: hepatic lipid droplet formation modulation; AID 1656; hit rate 0.4% among 240,000; AML12 mouse hepatocytes, oleate lipid droplets, BODIPY imaging; inhibition, % at 6.5 µM;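 active = lipid droplet intensity inhibited by at least 50%, with more than 500 cells counted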
#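 Assay system: AML12 mouse liver cells | Compound: 6.5 µM single-point dosing | Schedule: Overnight exposure | Technique: Fluorescence imaging, 20x objective, two fields per well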
# PfM18AAP inh-1: PfM18AAP enzyme inhibition; inhibition, % at 7.35 µM; recombinant PfM18AAP, H-Glu-NHMec fluorogenic cleavage; hit rate 1.2% among 290,000;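 active = inhibition above the campaign mean inhibition over all tested compounds plus 3 SD, cut at about 28% in these data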;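 also: 0% = plate median of test compound wells and 100% = 2 mM ZnCl2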
# sPLA2-III inh: Inhibits HGIII-sPLA2 liposome hydrolysis, primary screen; QFRET BODIPY PC-A2 liposome hydrolysis, fluorescence; inhibition, % at 12.2 µM; hit rate 0.56% among 370,000; AID 743126;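 active = inhibition above mean plus 3 SD of compounds lying within the high and low control bounds, cut at about 19% in these data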;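 also: 0% = median of test compound wells and 100% = no enzyme DMSO wells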
# m5-HT2A agonist: agonists of mouse serotonin 5-HT2A receptor (HTR2A); activation, % at 7.6 µM; CHO-K1 mHTR2A beta-arrestin complementation, luminescence; percent of 30 µM serotonin response; hit rate 0.66% among 360,000; AID 624169;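 active = activation above a run cutoff, the mean activation of all tested compounds plus 3 SD, cut at about 14% in these data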;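 also: 0% = plate median of compound wells and 100% = 30 µM serotonin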
# NRP1-CendR mod: modulators of CendR peptide binding to human neuropilin-1 | O14786 | FAM-RPARPAR peptide binding to NRP-1, fluorescence polarization | inhibition, % at 25 µM | hit rate 0.85% among 360,000 | AID 602438;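 active = inhibition or corrected inhibition above about 18%, plus a signal ratio from 0.5 to 1.5, limit read from the data, passing the limit was not always enough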
# Target sequence (O14786 whole entry, looked up): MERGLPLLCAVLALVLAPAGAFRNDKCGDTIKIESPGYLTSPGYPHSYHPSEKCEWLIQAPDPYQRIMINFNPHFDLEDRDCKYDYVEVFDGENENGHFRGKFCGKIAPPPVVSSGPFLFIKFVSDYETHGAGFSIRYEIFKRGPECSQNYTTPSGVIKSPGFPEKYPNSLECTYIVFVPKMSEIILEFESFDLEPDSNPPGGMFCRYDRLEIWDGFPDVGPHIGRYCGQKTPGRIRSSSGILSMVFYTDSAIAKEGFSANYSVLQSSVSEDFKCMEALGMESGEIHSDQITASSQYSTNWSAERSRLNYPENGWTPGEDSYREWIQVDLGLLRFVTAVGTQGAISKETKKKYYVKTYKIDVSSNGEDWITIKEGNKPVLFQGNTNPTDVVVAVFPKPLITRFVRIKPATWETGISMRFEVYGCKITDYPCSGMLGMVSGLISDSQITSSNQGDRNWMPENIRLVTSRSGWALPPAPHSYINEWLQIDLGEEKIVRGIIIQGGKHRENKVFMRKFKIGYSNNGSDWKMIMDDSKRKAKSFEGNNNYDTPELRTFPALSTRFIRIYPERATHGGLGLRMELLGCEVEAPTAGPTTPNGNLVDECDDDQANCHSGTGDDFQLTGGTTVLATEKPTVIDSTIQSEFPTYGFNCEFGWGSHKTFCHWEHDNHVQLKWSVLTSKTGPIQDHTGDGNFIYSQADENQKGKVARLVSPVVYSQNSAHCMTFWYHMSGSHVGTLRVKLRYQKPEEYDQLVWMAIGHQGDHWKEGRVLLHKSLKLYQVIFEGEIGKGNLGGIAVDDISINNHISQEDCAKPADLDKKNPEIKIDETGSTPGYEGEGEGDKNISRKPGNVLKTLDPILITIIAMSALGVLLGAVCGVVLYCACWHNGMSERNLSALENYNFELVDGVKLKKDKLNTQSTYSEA
# Arr AP2 block: blocks beta-arrestin peptide binding to AP2 adaptin; FITC-arrestin peptide / GST-AP2 beads, flow cytometry; AP2 beta2 appendage carries R879A mutation; hit rate 0.31% among 340,000; AID 504490; inhibition, % at 10 µM;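 active = inhibition above a set limit, near 3 SD of compounds lacking own fluorescence, cut at about 54% in these data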;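 also: plate controls were DMSO wells for no effect and 5 µM unlabelled arrestin peptide for full effect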
#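 System: GST-tagged AP2 beta2-adaptin appendage (R879A) on 4 µm glutathione beads / Reagent: FITC-arrestin peptide, 50 nM / Detection: HyperCyt-sampled flow cytometry, FL1 channel, ex 488/em 535 nm / Timing: 12 min plus 1 h, RT / Buffer or medium: PBS plus Tween 20 (0.05%) and BSA (0.1%)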
# PfM18AAP inh-2: PfM18AAP inhibition, confirmation; shares compounds with PfM18AAP inh-1; recombinant PfM18AAP, H-Glu-NHMec fluorogenic cleavage; inhibition, % at 7.35 µM; hit rate 28% among 2,400; AID 2170;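 active = mean inhibition over replicate wells above the hit cutoff set for the earlier primary screen, cut at about 29% in these data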;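 also: 0% = median of test compound wells and 100% = 2 mM ZnCl2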
# CTSL1 confirm: counter-screen for PFM18AAP inhibitors: confirmation of human cathepsin L inhibitors; shares compounds with PfM18AAP inh-1; purified cathepsin L1, Z-Leu-Arg-MCA fluorescence; inhibition, % at 5.96 µM; 2,400 tested, under 10 active; AID 2178;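 active = average inhibition across replicates above the hit cutoff set in the earlier primary screen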;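 also: 0% = median of test compound wells and 100% = Z-Phe-Ala-diazomethylketone 1 µM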
# * = called active by the depositor; . = no result given.
SMILES,Hep lipid drop,PfM18AAP inh-1,sPLA2-III inh,m5-HT2A agonist,NRP1-CendR mod,Arr AP2 block,PfM18AAP inh-2,CTSL1 confirm
CN(c1ccccc1)S(=O)(=O)c1cccc(NC(=O)c2ccncc2)c1,19.2,0.1,-10.3,3.2,-2.0,10.3,.,.
COCc1cc(N2CCNC[C@H]2C)ccc1N1C[C@@H](C)O[C@@H](C)C1,.,.,-3.3,.,.,.,.,.
O=c1cc(-c2ccc(O)cc2)oc2c(O)c(O)c(O)c(O)c12,-10.3,51.6*,-4.7,1.2,-46.0,6.1,17.7,1.6
Cc1cc(C2C(C#N)=C(N)OC3=C2C(=O)CCC3)c(C)s1 (stereo not given),21.2,6.4,-5.6,7.4,4.5,34.5,.,.
Cc1ccc(/C=C/C(=O)Nn2cnnc2)cc1,-1.1,41.2*,-7.3,-2.1,0.5,-6.6,51.3*,-5.7
Cc1cccc(Nc2nnc(SCC(=O)Nc3cccc(S(=O)(=O)N4CCCCC4)c3)s2)c1,-8.1,-10.9,-10.9,0.0,-5.8,-15.4,.,.
CCOC(=O)N[C@H](C(=O)N1CCC[C@H]1C(=O)NC1CCCC1)C1CCCCC1,.,.,5.9,.,.,.,.,.
N#Cc1c(/N=C/C=C/c2ccccc2)sc2c1CCCC2,.,34.9*,6.7,16.3*,-6.1,5.5,-34.9,3.4
Cc1c(C(=O)OCC(=O)N2CCC(C)CC2)oc2ccccc12,.,.,-7.0,0.8,-9.1,-5.2,.,.
Oc1ccc(N2CCN(c3ccnc4cc(Cl)ccc34)CC2)cc1,12.8,38.2*,2.4,-1.2,16.3,17.0,-12.6,1.9
Cc1ccc(NCC(=O)c2ccccc2)cc1Cl,-2.6,-7.8,0.0,1.8,-18.0,3.4,.,.
O=C(Cc1nnc(NC(=O)c2ccccc2)s1)N/N=C\c1ccc(O)c(O)c1,10.8,56.8*,-19.9,-2.7,-70.9,8.7,37.5*,-0.2
CC(C)C[C@@H](CN1CCC[C@@H]1CN1C(=S)NC[C@@H]1Cc1ccc(O)cc1)N1C[C@H](Cc2ccc(O)cc2)N(CC2CCCCC2)C1=S,.,.,-15.9,-3.6,-0.3,.,.,.
Oc1ccc(/C=N/Nc2nn3cnnc3c3ccccc23)cc1,-15.4,32.9*,-4.9,-3.2,7.4,11.5,-58.0,2.3
COC(=O)[C@]12C[C@H](CC(=O)NCCCN3CCCC3=O)C(=O)N(Cc3ccc(Cl)cc3Cl)C1=C[C@H](C(C)C)O[C@@H]2C1CC1,.,.,-10.9,.,.,.,.,.
CC(C)(C)C(=O)/C=C/Nc1ccccc1O,-7.3,42.1*,10.7,0.0,1.3,-3.2,2.8,-1.3
Cn1c(=O)[nH]c(=O)c2c1[nH]c(=S)n2Cc1ccc(Cl)cc1,.,48.5*,-2.2,2.8,-4.1,-10.1,16.0,2.9
COCCN=c1scc(-c2cccs2)n1/N=C/c1ccc(O)c(O)c1O,31.0,41.8*,41.5*,1.8,-8.3,11.0,12.5,4.5
COc1cccc(/C=N/Nc2nn3cnnc3c3ccccc23)c1,-29.4,39.8*,7.1,-5.4,-6.9,6.6,-45.7,4.7
COC(=O)[C@]12C[C@H](CC(=O)NCc3ccc(OC)c(OC)c3)C(=O)N(Cc3cccc4ccccc34)C1=C[C@H](C(C)(C)C)O[C@@H]2C,.,.,-9.3,.,.,.,.,.
COc1ccccc1CN1CC(C(=O)N2CCC(C(=O)c3ccccc3)CC2)CCC1=O (stereo not given),-15.8,0.1,-9.0,-3.0,5.5,-11.5,.,.
Cc1ccc(/C=N/Nc2nncn2N)cc1,8.9,39.9*,-3.8,1.1,3.9,5.3,-17.1,1.2
COc1cc(/C=N/N2C(C)CCCC2C)cc(OC)c1O (stereo not given),-2.9,39.2*,-1.7,6.8,4.2,12.8,-31.4,-7.8
CC(=O)c1c(C)[nH]c(C(=O)Nc2nc(-c3ccc(Cl)cc3)cs2)c1C,-2.0,0.6,1.7,1.4,4.4,-20.9,.,.
Nc1c(C(=O)c2ccc(Cl)cc2)sc2nsc(SCCN3CCOCC3)c12,-3.2,33.7*,-3.2,-3.8,-149.4,2.8,-28.1,4.5
SMILES,Hep lipid drop,PfM18AAP inh-1,sPLA2-III inh,m5-HT2A agonist,NRP1-CendR mod,Arr AP2 block,PfM18AAP inh-2,CTSL1 confirm
Clc1ccc(-c2cc(-c3nnc4sc(Cc5cccs5)nn34)[nH]n2)cc1,.,.,-62.3,.,.,.,.,.
COC(=O)c1ccc2nc(-c3cccc(Br)c3)c(Cc3cccc(Cl)c3)n2c1,.,.,-1.2,.,.,.,.,.
CCN(CCS(=O)(=O)c1ccc(Cl)cc1)Cc1nc2ccccc2c(=O)[nH]1,.,.,-2.6,10.5,1.4,-4.3,.,.
COc1cc(NC(=O)CCc2c(C)noc2C)c(C(=O)O)cc1OC,.,.,-4.3,5.9,17.6,.,.,.
CCOC(=O)C(Cc1ccccc1)CP(=O)(OC)[C@@H](C)NC(=O)OCc1ccccc1 (stereo not given in full),.,.,-3.8,.,.,.,.,.
Cc1cc2nc3c(=O)[nH]c(=O)[nH]c3nc2c([N+](=O)[O-])c1N,2.6,32.0*,-79.3,1.7,132.3,52.0,1.0,-0.5
Nc1nc2c(ncn2[C@@H]2O[C@H](C(=O)N[C@H](Cc3ccccc3)C(=O)NCCCc3ccccc3)[C@@H](O)[C@H]2O)c(=O)[nH]1,.,.,-3.0,.,.,.,.,.
CN(C)c1ccc(NC(=S)c2ccc3ccccc3n2)cc1,47.1,34.6*,10.6,-0.6,8.5,-10.9,22.4,-3.8
COC(=O)c1ccc2cc(OC)cc([N+](=O)[O-])c2n1,.,.,-4.9,0.5,19.0,22.1,.,.
CCN(CC)S(=O)(=O)c1cc([N+](=O)[O-])ccc1NNC(=O)Nc1ccc(F)cc1,-19.4,36.8*,-12.3,5.7,-3.8,-4.4,29.1*,4.2
CCN1CCN(CCc2nc3cc(NC(=O)COc4ccc(Cl)cc4)ccc3n2C)CC1,-1.3,6.1,-8.6,-4.9,1.4,9.4,.,.
N/C(Cc1ccc(Cl)c(Cl)c1)=N\OC(=O)c1cccs1,.,-3.3,-6.7,-2.9,6.8,29.4,.,.
CCOC(=O)c1cnc(SSc2ncc(C(=O)OCC)c(N)n2)nc1N,1.2,64.3*,12.4,3.5,12.3,-9.0,43.7*,1.8
C#CC1(O)CCC2C3CCC4=Cc5oncc5CC4(C)C3CCC21C (stereo not given),.,.,-12.1,-5.8,-2.4,.,.,.
O=C(N/N=C/c1ccc[nH]1)c1cc2ccccc2cc1O,-1.7,39.4*,6.7,-5.0,-14.2,31.1,-45.3,6.9
O=C(NNc1ncnc2ccccc12)c1cccc(Cl)c1,5.8,3.1,1.2,0.1,3.8,-14.6,.,.
COc1ccc(S(=O)(=O)Nc2ccc3c(c2)C(=O)N([C@H](C)CO)C[C@H](C)[C@@H](CN(C)S(=O)(=O)c2ccc(OC)cc2)O3)cc1,.,.,-47.5,4.5,7.9,40.0,.,.
CCOC(=O)c1c(NS(=O)(=O)c2cccc(OC)c2)sc2c1CCC2,-0.9,33.2*,-12.7,0.0,3.1,9.9,-83.8,0.5
